Laboratory results as given in ChEMBL document CHEMBL3856193, “Combretastatin A-4 analogues with benzoxazolone scaffold: Synthesis, structure and biological activity” (Eur J Med Chem, 2016).

Assays:
Format in all cases: functional, cell-based
[1] = Growth inhibition of human EAhy926 cells measured after 72 hrs by MTT assay; settings: EA.hy 926, 72 h
In short: (§1)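 Cells seeded at 1 x 10^4/100 µL, treated 24 h later with drug diluted from 2 mmol/L DMSO stock (0.01% DMSO final), 72 h incubation. MTT added for 3 h at 37°C, formazan dissolved in 0.1 N HCl/isopropanol, OD read at 550/630 nm. Eight replicates per concentration, mean ± SD. IC50 from curve fitting. Cells kept at 37°C in humidified CO2.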

[2] = Growth inhibition of human HepG2 cells measured after 72 hrs by MTT assay; settings: HepG2, 72 h; in short: as §1
[3] = Growth inhibition of human K562 cells measured after 72 hrs by MTT assay; settings: K562, 72 h; in short: as §1

Structure (SMILES): COc1cc(/C=C\c2cccc3c2oc(=O)n3C)cc(OC)c1OC
- IC50 [1]: 10.3 µM
- IC50 [2]: 1.07 µM
- IC50 [3]: 0.71 µM

Structure (SMILES): COc1ccc(/C=C\c2cccc3c2oc(=O)n3C)cc1OC
- IC50 [1]: > 50 µM
- IC50 [2]: 30.2 µM
- IC50 [3]: > 50 µM

Structure (SMILES): COc1ccc(/C=C\c2cccc3oc(=O)n(C)c23)cc1
- IC50 [1]: 39.9 µM
- IC50 [2]: 16.1 µM
- IC50 [3]: 0.96 µM

Structure (SMILES): COc1cc(/C=C\c2cccc3oc(=O)n(C)c23)cc(OC)c1OC
- IC50 [1]: 14.8 µM
- IC50 [2]: 19 µM
- IC50 [3]: 10.1 µM

Structure (SMILES): COc1ccc(/C=C\c2ccc3oc(=O)n(C)c3c2)cc1
- IC50 [1]: 15.1 µM
- IC50 [2]: 48.1 µM
- IC50 [3]: 24.2 µM

Structure (SMILES): COc1ccc(/C=C\c2cccc3c2oc(=O)n3C)cc1
- IC50 [1]: > 50 µM
- IC50 [2]: 47.2 µM
- IC50 [3]: > 50 µM

Structure (SMILES): COc1cc(/C=C\c2cccc3c2oc(=O)n3C)cc(OC)c1
- IC50 [1]: 9.53 µM
- IC50 [2]: 4.25 µM
- IC50 [3]: 0.95 µM

Structure (SMILES): COc1ccc(/C=C\c2cccc3oc(=O)n(C)c23)cc1OC
- IC50 [1]: > 50 µM
- IC50 [2]: > 50 µM
- IC50 [3]: 2.07 µM
